Experimental data: ChEMBL document CHEMBL3045311, “Naturally occurring antifungal agents against Zygosaccharomyces bailii and their synergism” (2005)
Values after ≈ are worked out from the molar mass of the structure shown. Active and inactive are the calls of the source. No cut-off for these calls is given here.

How the values were obtained:
Saccharomyces cerevisiae [1] = experiment: Antifungal activity against Saccharomyces cerevisiae ATCC 7754 assessed as reduction in plasma membrane fluidity at 100 ug/mL
Zygosaccharomyces bailii [2] = experiment: Inhibition of cell growth in Zygosaccharomyces bailii at 50 ug/mL; assay type: functional, organism-based
How it was run: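 Exponentially growing Z. bailii ATCC 60483 in YPD broth at 30 °C with drug at 0, 50 or 100 µg/mL. Viable counts taken over time by serial dilution in sterile saline and plating on YPD agar, 48 h at 30 °C, then CFU counted.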

Zygosaccharomyces bailii [3] = experiment: Antifungal activity against Zygosaccharomyces bailii assessed as growth inhibition measured after 48 hr by macrodilution assay; assay type: functional
Zygosaccharomyces bailii [4] = experiment: Antifungal activity against Zygosaccharomyces bailii assessed as growth inhibition measured at pH 3 after 48 hr by macrodilution assay; assay type: functional
How it was run: (§1)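 Broth macrodilution in YPD adjusted to the stated pH, Z. bailii ATCC 60483. Serial 2-fold dilutions in DMF (1% final) added to broth; inoculum 10^5 CFU/mL from a 5 h 30 °C preculture. Static incubation, 30 °C, 48 h. MIC is the lowest concentration with no visible growth; MFC is the lowest with no regrowth after 48 h subculture in drug-free YPD.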

Zygosaccharomyces bailii [5] = experiment: Antifungal activity against Zygosaccharomyces bailii assessed as growth inhibition measured at pH 7 after 48 hr by macrodilution assay; assay type: functional
How it was run: as §1

Zygosaccharomyces bailii [6] = experiment: Antifungal activity against Zygosaccharomyces bailii assessed as growth inhibition measured at pH 5 after 48 hr by macrodilution assay; assay type: functional
How it was run: as §1

Zygosaccharomyces bailii [7] = experiment: Antifungal activity against Zygosaccharomyces bailii assessed as growth inhibition measured at pH 9 after 48 hr by macrodilution assay; assay type: functional
How it was run: as §1

Zygosaccharomyces bailii [8] = experiment: Antifungal activity against Zygosaccharomyces bailii assessed as reduction in cell viability at 100 ug/mL treated at 24, 48 and 72 hr measured after 1 hr of each addition
Saccharomyces cerevisiae [9] = experiment: Antifungal activity against Saccharomyces cerevisiae ATCC 7754 assessed as reduction in plasma membrane fluidity at 25 ug/mL
Zygosaccharomyces bailii [10] = experiment: Antifungal activity against Zygosaccharomyces bailii assessed as growth inhibition at MFC measured after 24 hr by macrodilution assay in presence of cycloheximide protein synthesis inhibitor; assay type: functional, organism-based
How it was run: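 Z. bailii ATCC 60483 exponential cells grown in YPD broth at 30 °C with 50 µg/mL cycloheximide. After 24 h, agent added at its MFC. Viable counts by serial dilution in sterile saline, plating on YPD agar, 48 h at 30 °C, then colony counting.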

Row | SMILES | MFC (Zygosaccharomyces bailii [3]) [µg/mL] | MFC (Zygosaccharomyces bailii [3]; read-out: MFC) [µg/mL] | also measured
1 | CCCCCCCCO |  |  | Activity (Saccharomyces cerevisiae [1]): inactive
2 | CCCCCCCCOC(=O)c1cc(O)c(O)c(O)c1 |  |  | Activity (Saccharomyces cerevisiae [1]): Active
3 | C[C@@H]1C[C@@H]([C@H](O)CC2CC(=O)NC(=O)C2)C(=O)[C@@H](C)C1 |  |  | inhibition (Zygosaccharomyces bailii [2]): Active
4 | CCC/C=C/C(=O)O [(2E)-HEXENOIC ACID] | 1600 (≈ 14 mM) | 800 (≈ 7.01 mM) | 
5 | CCC/C=C\C(=O)O [(2Z)-HEXENOIC ACID] | 1600 (≈ 14 mM) | 800 (≈ 7.01 mM) | 
6 | C/C=C/c1ccc(OC)cc1 [ANETHOLE] | 400 (≈ 2.7 mM) | 200 (≈ 1.35 mM) | MFC (Zygosaccharomyces bailii [4]): 1600 µg/mL (≈ 10.8 mM); MIC (Zygosaccharomyces bailii [4]): 100 µg/mL (≈ 0.675 mM); MFC (Zygosaccharomyces bailii [5]): 1600 µg/mL (≈ 10.8 mM); MIC (Zygosaccharomyces bailii [5]): 800 µg/mL (≈ 5.4 mM); MFC (Zygosaccharomyces bailii [6]): 1600 µg/mL (≈ 10.8 mM); MIC (Zygosaccharomyces bailii [6]): 400 µg/mL (≈ 2.7 mM); MFC (Zygosaccharomyces bailii [7]): 1600 µg/mL (≈ 10.8 mM); MIC (Zygosaccharomyces bailii [7]): 1600 µg/mL (≈ 10.8 mM)
7 | CCCCCC(=O)O [HEXANOATE] | 3200 (≈ 27.5 mM) | 800 (≈ 6.89 mM) | 
8 | C/C=C/C=C/C(=O)OC [METHYL SORBATE] | > 3200 | > 3200 | 
9 | Clc1ccc(COC(Cn2ccnc2)c2ccc(Cl)cc2Cl)c(Cl)c1 (stereo not given) [MICONAZOLE] | 12.5 (≈ 0.03 mM) | 12.5 (≈ 0.03 mM) | 
10 | CC1(C)CCC[C@]2(C)[C@@H](C=O)C(C=O)=CC[C@@H]12 [POLYGODIAL] | 50 (≈ 0.213 mM) | 50 (≈ 0.213 mM) | inhibition (Zygosaccharomyces bailii [8]): Active; Activity (Saccharomyces cerevisiae [9]): Active; growth inhibition (GI) (Zygosaccharomyces bailii [10]): Active
11 | C/C=C/C=C/C(=O)O [SORBIC ACID] | 1600 (≈ 14.3 mM) | 800 (≈ 7.13 mM) | 
